Assay results published in ChEMBL document CHEMBL4270530, “Surmounting the resistance against EGFR inhibitors through the development of thieno[2,3-d]pyrimidine-based dual EGFR/HER2 inhibitors” (Eur J Med Chem, 2018).

What was measured:
M14 = assay: Growth inhibition of human M14 cells assessed as cell growth at 10 uM incubated for 48 hrs by sulforhodamine B assay relative to control; format: functional; conditions: M14, 48 h, read-out: Activity
Summary of the method: (§1)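 NCI-60 one-dose screen run by the NCI Developmental Therapeutics Program at a single 10 µM concentration; growth percent read from the one-dose mean graph.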

MDA-MB-435 = assay: Growth inhibition of human MDA-MB-435 cells assessed as cell growth at 10 uM incubated for 48 hrs by sulforhodamine B assay relative to control; format: functional; conditions: MDA-MB-435, 48 h, read-out: Activity; summary of the method: as §1
SK-MEL-5 = assay: Growth inhibition of human SK-MEL-5 cells assessed as cell growth at 10 uM incubated for 48 hrs by sulforhodamine B assay relative to control; format: functional; conditions: SK-MEL-5, 48 h, read-out: Activity; summary of the method: as §1
SN12C = assay: Growth inhibition of human SN12C cells assessed as cell growth at 10 uM incubated for 48 hrs by sulforhodamine B assay relative to control; format: functional; conditions: read-out: Activity; summary of the method: as §1
U-251 = assay: Growth inhibition of human U251 cells assessed as cell growth at 10 uM incubated for 48 hrs by sulforhodamine B assay relative to control; format: functional; conditions: U-251, 48 h, read-out: Activity
Summary of the method: (§2)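 NCI-60 single-dose screen at 10 µM run by the NCI Developmental Therapeutics Program; growth percent read from the one-dose mean graph, with percent inhibition approximated from those growth-percent values.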

KM12 = assay: Growth inhibition of human KM12 cells assessed as cell growth at 10 uM incubated for 48 hrs by sulforhodamine B assay relative to control; format: functional; conditions: KM12, 48 h, read-out: Activity; summary of the method: as §1
SK-MEL-28 = assay: Growth inhibition of human SK-MEL-28 cells assessed as cell growth at 10 uM incubated for 48 hrs by sulforhodamine B assay relative to control; format: functional; conditions: SK-MEL-28, 48 h, read-out: Activity; summary of the method: as §1
Malme-3M = assay: Growth inhibition of human MALME-3M cells assessed as cell growth at 10 uM incubated for 48 hrs by sulforhodamine B assay relative to control; format: functional; conditions: read-out: Activity; summary of the method: as §1
UACC-257 = assay: Growth inhibition of human UACC257 cells assessed as cell growth at 10 uM incubated for 48 hrs by sulforhodamine B assay relative to control; format: functional; conditions: UACC-257, 48 h, read-out: Activity; summary of the method: as §2
A-431 = assay: Cytotoxicity against human A431 cells over expressing EGFR assessed as reduction in cell viability after 72 hrs by sulforhodamine B assay; format: functional, cell-based; conditions: A-431, 72 h
Summary of the method: (§3)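 Cells seeded and grown 24 h, then exposed to 0.1% DMSO vehicle or 0.3125-20 μM compound for 72 h. Fixed with ice-cold 50% TCA (1 h, 4 °C), stained with 0.4% SRB 30 min at room temperature, dye solubilized in 10 mM tris base pH 10.5, OD read at 560 nm. Survival fraction = OD treated/OD vehicle; IC50 from triplicates of at least two independent experiments, mean ± SD.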

LOX IMVI = assay: Growth inhibition of human LOXIMVI cells assessed as cell growth at 10 uM incubated for 48 hrs by sulforhodamine B assay relative to control; format: functional; conditions: read-out: Activity; summary of the method: as §1
PC-3 = assay: Growth inhibition of human PC3 cells assessed as cell growth at 10 uM incubated for 48 hrs by sulforhodamine B assay relative to control; format: functional; conditions: PC-3, 48 h, read-out: Activity; summary of the method: as §1
Hs-578T = assay: Growth inhibition of human Hs 578T cells assessed as cell growth at 10 uM incubated for 48 hrs by sulforhodamine B assay relative to control; format: functional; conditions: read-out: Activity; summary of the method: as §1
HCT-116 = assay: Growth inhibition of human HCT116 cells assessed as cell growth at 10 uM incubated for 48 hrs by sulforhodamine B assay relative to control; format: functional; conditions: HCT-116, 48 h, read-out: Activity; summary of the method: as §1
T47D = assay: Growth inhibition of human T47D cells assessed as cell growth at 10 uM incubated for 48 hrs by sulforhodamine B assay relative to control; format: functional; conditions: read-out: Activity; summary of the method: as §2
NCI-H460 = assay: Growth inhibition of human NCI-H460 cells assessed as cell growth at 10 uM incubated for 48 hrs by sulforhodamine B assay relative to control; format: functional; conditions: NCI-H460, 48 h, read-out: Activity; summary of the method: as §1
SK-OV-3 = assay: Growth inhibition of human SKOV3 cells at 10 uM incubated for 48 hrs by sulforhodamine B assay relative to control; format: functional; conditions: SK-OV-3, 48 h, read-out: GI; summary of the method: as §1
MDA-MB-231 = assay: Growth inhibition of human MDA-MB-231 cells assessed as cell growth at 10 uM incubated for 48 hrs by sulforhodamine B assay relative to control; format: functional; conditions: MDA-MB-231, 48 h, read-out: Activity; summary of the method: as §1
ACHN = assay: Growth inhibition of human ACHN cells at 10 uM incubated for 48 hrs by sulforhodamine B assay relative to control; format: functional; conditions: read-out: GI; summary of the method: as §1
MDA-MB-361 = assay: Cytotoxicity against human MDA-MB-361 cells over expressing HER2 assessed as reduction in cell viability after 72 hrs by sulforhodamine B assay; format: functional, cell-based; conditions: MDA-MB-361, 72 h; summary of the method: as §3
SNB-19 = assay: Growth inhibition of human SNB19 cells assessed as cell growth at 10 uM incubated for 48 hrs by sulforhodamine B assay relative to control; format: functional; conditions: SNB-19, 48 h, read-out: Activity; summary of the method: as §1
SF-268 = assay: Growth inhibition of human SF268 cells assessed as cell growth at 10 uM incubated for 48 hrs by sulforhodamine B assay relative to control; format: functional; conditions: SF-268, 48 h, read-out: Activity; summary of the method: as §1
A549 = assay: Growth inhibition of human A549/ATCC cells assessed as cell growth at 10 uM incubated for 48 hrs by sulforhodamine B assay relative to control; format: functional; conditions: A549, 48 h, read-out: Activity; summary of the method: as §1
DU-145 = assay: Growth inhibition of human DU145 cells assessed as cell growth at 10 uM incubated for 48 hrs by sulforhodamine B assay relative to control; format: functional; conditions: DU-145, 48 h, read-out: Activity; summary of the method: as §1
RXF 393 = assay: Growth inhibition of human RXF393 cells assessed as cell growth at 10 uM incubated for 48 hrs by sulforhodamine B assay relative to control; format: functional; conditions: RXF 393, 48 h, read-out: Activity; summary of the method: as §1
HT-29 = assay: Growth inhibition of human HT-29 cells assessed as cell growth at 10 uM incubated for 48 hrs by sulforhodamine B assay relative to control; format: functional; conditions: HT-29, 48 h, read-out: Activity; summary of the method: as §1
BT-549 = assay: Growth inhibition of human BT549 cells assessed as cell growth at 10 uM incubated for 48 hrs by sulforhodamine B assay relative to control; format: functional; conditions: BT-549, 48 h, read-out: Activity; summary of the method: as §1

Structure (SMILES)	growth at 10 µM (M14) [%]	growth at 10 µM (MDA-MB-435) [%]	growth at 10 µM (SK-MEL-5) [%]	growth at 10 µM (SN12C) [%]	growth at 10 µM (U-251) [%]	growth at 10 µM (KM12) [%]	growth at 10 µM (SK-MEL-28) [%]	growth at 10 µM (Malme-3M) [%]	growth at 10 µM (UACC-257) [%]	IC50 (A-431) [µM]	growth at 10 µM (LOX IMVI) [%]	growth at 10 µM (PC-3) [%]	growth at 10 µM (Hs-578T) [%]	growth at 10 µM (HCT-116) [%]	growth at 10 µM (T47D) [%]	growth at 10 µM (NCI-H460) [%]	inhibition of growth at 10 µM (SK-OV-3) [%]	growth at 10 µM (MDA-MB-231) [%]	inhibition of growth at 10 µM (ACHN) [%]	IC50 (MDA-MB-361) [µM]	further results
O=[N+]([O-])c1ccc(-c2cc3c(Nc4ccc(OCc5cccc(F)c5)c(Cl)c4)ncnc3s2)cc1	77.2	91.9	92.8	83.4	55.1	80	110	94.4	93.5	11	75.5	54.1	94.9	60.2	76.6	42.2	0	87.8	23	7.5	growth at 10 µM (SNB-19): 68%; growth at 10 µM (SF-268): 80.1%; growth at 10 µM (A549): 51.4%; growth at 10 µM (DU-145): 82.1%; growth at 10 µM (RXF 393): 81.3%; growth at 10 µM (HT-29): 66.9%; growth at 10 µM (BT-549): 103%
Nc1ccc(-c2cc3c(Nc4ccc(OCc5cccc(F)c5)c(Cl)c4)ncnc3s2)cc1	51.9	43.8	57.7	48.4	57	24	39.2	42.1	18.3	9.76	24.5	29.6	77	50.7	15.4	36.5	100	13.4	70	5.7	growth at 10 µM (SNB-19): 77.3%; growth at 10 µM (SF-268): 52.1%; growth at 10 µM (A549): 21.2%; growth at 10 µM (DU-145): 36.9%; growth at 10 µM (RXF 393): 52.5%; growth at 10 µM (HT-29): 84.5%; growth at 10 µM (BT-549): 61.2%
